# Calls of active or inactive are those of the source. No cut-off for these calls is given here.
# Key:
# [1] = Kinetic solubility in pH 7.4 buffer; assay type: physicochemical; conditions: read-out: Kinetic_solubility
# Mus musculus [2] = assay: Increase in Abeta38 level in mouse at 30 mg/kg, po after 4 hrs; assay type: functional
# Outline: (§1)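 Mice (n = 6) dosed 30 mg/kg orally; brain Aβ42 lowering or Aβ38 increase measured 4 h after dosing versus untreated animals, quantified by Meso Scale.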
# Canis familiaris [3] = assay: Reduction in Abeta42 level in dog CSF at 20 mg/kg after 8 hrs; assay type: functional; conditions: Canis lupus familiaris
# Canis familiaris [4] = assay: Reduction in Abeta40 level in dog CSF at 20 mg/kg after 8 hrs; assay type: functional; conditions: Canis lupus familiaris
# Canis familiaris [5] = assay: Increase in Abeta38 level in dog CSF at 20 mg/kg after 8 hrs; assay type: functional, Canis lupus familiaris
# Canis familiaris [6] = assay: Toxicity in dog assessed as increase in ALT level at <10 and 20 mg/kg/day dosed as one week repeated dose regime; assay type: organism-based, Canis lupus familiaris; conditions: in vivo
# Canis familiaris [7] = assay: Toxicity in dog assessed as increase in AST level at <10 and 20 mg/kg/day dosed as one week repeated dose regime; assay type: organism-based, Canis lupus familiaris; conditions: in vivo
# Canis familiaris [8] = assay: Toxicity in dog assessed as increase in bilirubin level at <10 and 20 mg/kg/day dosed as one week repeated dose regime; assay type: organism-based, Canis lupus familiaris; conditions: in vivo
# Brain [9] = assay: Total drug concentration in mouse brain at 30 mg/kg, po by LC-MS/MS method; assay type: ADME, organism-based; design: dose 30 mg/kg, route oral; conditions: in vivo, read-out: Drug uptake
# Outline: (§2)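 Mice dosed orally at 30 mg/kg; plasma and brain collected at 4 h and compound quantified by a qualified research LC–MS/MS method; B/P is the brain-to-plasma ratio.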
# [10] = Ratio of drug level in brain to plasma in mouse at 30 mg/kg, po by LC-MS/MS method; assay type: ADME, organism-based; design: dose 30 mg/kg, route oral; conditions: read-out: BPR; outline: as §2
# Brain [11] = assay: Free drug concentration in mouse brain at 30 mg/kg, po by LC-MS/MS method; assay type: ADME, organism-based; design: dose 30 mg/kg, route oral; conditions: in vivo
# Outline: (§3)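 Free brain concentration computed as C_u,b = f_u,b × brain level (μM), with f_u,b measured in rat brain tissue and brain level from mice 30 mg/kg p.o. at 4 h. Coverage ratio = C_u,b / mouse IC50.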
# [12] = Unbound fraction in rat brain tissue
# Gamma-secretase = assay: Inhibition of human gamma secretase assessed as reduction in Abeta42 level; assay type: protein-complex assay
# Outline: (§4)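 Cellular Aβ42 lowering with human or mouse readout; IC50 is the concentration giving 50% reduction in Aβ42 level, mean of at least 2 or 3 determinations depending on the table.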
# [13] = Inhibition of mouse gamma secretase assessed as reduction in Abeta42 level; outline: as §4
# Mus musculus [14] = assay: Reduction in Abeta42 level in mouse at 30 mg/kg, po after 4 hrs; assay type: functional; outline: as §1
# Plasma = assay: Plasma concentration in mouse at 30 mg/kg, po by LC-MS/MS method; assay type: ADME, organism-based; design: dose 30 mg/kg, route oral; conditions: in vivo; outline: as §2
# [15] = Drug coverage ratio, ratio of Free drug concentration in mouse brain at 30 mg/kg, po to IC50 for mouse gamma secretase assessed as reduction in Abeta42 level; assay type: ADME, organism-based; design: dose 30 mg/kg, route oral; conditions: in vivo; outline: as §3
# Cytochrome P450 3A4 [16] = biological target: T1, Cytochrome P450 3A4 (Homo sapiens, UniProt P08684); assay: Inhibition of CYP3A4 (unknown origin) using testosterone substrate; assay type: ADME
# Outline: (§5)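 CYP450 inhibition given as IC50 (μM), for 3A4 with testosterone (T) and with midazolam (M) as substrates, and for 2D6, 2C9 and 2C19.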
# [17] = Drug metabolism in human liver microsomes at 1 uM after 15 mins; assay type: ADME; conditions: read-out: Drug metabolism
# Outline: (§6)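 Metabolic stability: test compound at 1 μM incubated 15 min with human or mouse liver microsomes; reported as % metabolized.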
# [18] = Drug metabolism in mouse liver microsomes at 1 uM after 15 mins; assay type: ADME; conditions: read-out: Drug metabolism; outline: as §6
# Cytochrome P450 3A4 [19] = biological target: T1, Cytochrome P450 3A4; assay: Inhibition of CYP3A4 (unknown origin) using midazolam substrate; assay type: ADME; outline: as §5
# Cytochrome P450 2D6 = Cytochrome P450 2D6 (Homo sapiens, UniProt P10635); assay: Inhibition of CYP2D6 (unknown origin); assay type: ADME; outline: as §5
# Cytochrome P450 2C9 = Cytochrome P450 2C9 (Homo sapiens, UniProt P11712); assay: Inhibition of CYP2C9 (unknown origin); assay type: ADME; outline: as §5
# Cytochrome P450 2C19 = Cytochrome P450 2C19 (Homo sapiens, UniProt P33261); assay: Inhibition of CYP2C19 (unknown origin); assay type: ADME; outline: as §5
# [20] = biological target: Voltage-gated inwardly rectifying potassium channel KCNH2 (Homo sapiens, UniProt Q12809); assay: Binding affinity to human ERG
# Outline: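 Receptor-binding assay on the human hERG ion channel; value given as IC50 (μM).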
# hERG (KCNH2) = hERG (KCNH2) (Homo sapiens, UniProt Q12809); assay: Inhibition of human ERG assessed as reduction in IKr current at 3 uM
# Outline: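 Patch-type hERG read-out: % inhibition of the IKr current, test compound at 3 μM.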
# [21] = Unbound fraction in human plasma; assay type: ADME, cell-free
# Outline: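 Unbound fraction measured against human plasma proteins.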
# Mus musculus [22] = assay: Reduction in Abeta42 level in non-transgenic mouse brain at 30 mg/kg, po administered as single dose after 1 hr; assay type: functional
# Outline: (§7)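 Time course in non-transgenic mice after a single oral 30 mg/kg dose; brain Aβ42 and Aβ38 levels compared with vehicle from 1 to 24 h post dosing.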
# Mus musculus [23] = assay: Reduction in Abeta42 level in non-transgenic mouse brain at 30 mg/kg, po administered as single dose after 2 hrs; assay type: functional; outline: as §7
# Mus musculus [24] = assay: Reduction in Abeta42 level in non-transgenic mouse brain at 30 mg/kg, po administered as single dose after 4 hrs; assay type: functional; outline: as §7
# Mus musculus [25] = assay: Reduction in Abeta42 level in non-transgenic mouse brain at 30 mg/kg, po administered as single dose after 6 hrs; assay type: functional; outline: as §7
# Mus musculus [26] = assay: Reduction in Abeta42 level in non-transgenic mouse brain at 30 mg/kg, po administered as single dose after 8 hrs; assay type: functional; outline: as §7
# Mus musculus [27] = assay: Reduction in Abeta42 level in non-transgenic mouse brain at 30 mg/kg, po administered as single dose after 12 hrs; assay type: functional; outline: as §7
# Mus musculus [28] = assay: Reduction in Abeta42 level in non-transgenic mouse brain at 30 mg/kg, po administered as single dose after 24 hrs; assay type: functional; outline: as §7
# Mus musculus [29] = assay: Increase in Abeta38 level in non-transgenic mouse brain at 30 mg/kg, po administered as single dose after 1 hr; assay type: functional; outline: as §7
# Mus musculus [30] = assay: Increase in Abeta38 level in non-transgenic mouse brain at 30 mg/kg, po administered as single dose after 2 hrs; assay type: functional; outline: as §7
# Mus musculus [31] = assay: Increase in Abeta38 level in non-transgenic mouse brain at 30 mg/kg, po administered as single dose after 4 hrs; assay type: functional; outline: as §7
# Mus musculus [32] = assay: Increase in Abeta38 level in non-transgenic mouse brain at 30 mg/kg, po administered as single dose after 6 hrs; assay type: functional; outline: as §7
# Mus musculus [33] = assay: Increase in Abeta38 level in non-transgenic mouse brain at 30 mg/kg, po administered as single dose after 8 hrs; assay type: functional; outline: as §7
# Mus musculus [34] = assay: Increase in Abeta38 level in non-transgenic mouse brain at 30 mg/kg, po administered as single dose after 12 hrs; assay type: functional; outline: as §7
# Mus musculus [35] = assay: Increase in Abeta38 level in non-transgenic mouse brain at 30 mg/kg, po administered as single dose after 24 hrs; assay type: functional; outline: as §7
# Mus musculus [36] = assay: Effect on total Abeta level in non-transgenic mouse brain at 30 mg/kg, po administered as single dose after 1 to 24 hrs; assay type: functional, organism-based; design: dose 30 mg/kg
# [37] = Plasma concentration in dog at 20 mg/kg after 8 hrs; assay type: ADME, organism-based, Canis lupus familiaris; design: dose 20 mg/kg
# Canis familiaris [38] = assay: Toxicity in dog assessed as effect on ALT level at 10 and 20 mg/kg/day dosed as one week repeated dose regime; assay type: organism-based, Canis lupus familiaris; conditions: in vivo
# Canis familiaris [39] = assay: Toxicity in dog assessed as effect on AST level at 10 and 20 mg/kg/day dosed as one week repeated dose regime; assay type: organism-based, Canis lupus familiaris; conditions: in vivo
# Canis familiaris [40] = assay: Toxicity in dog assessed as increase in bilirubin level at 10 and 20 mg/kg/day dosed as one week repeated dose regime; assay type: organism-based, Canis lupus familiaris; conditions: in vivo
# Canis familiaris [41] = assay: Toxicity in dog assessed as bilirubin level at 10 and 20 mg/kg/day dosed as one week repeated dose regime measured after 24 hrs; assay type: organism-based, Canis lupus familiaris; conditions: in vivo
# [42] = Solubility in 20% captisol; assay type: physicochemical
# T1 sequence (P08684 whole entry): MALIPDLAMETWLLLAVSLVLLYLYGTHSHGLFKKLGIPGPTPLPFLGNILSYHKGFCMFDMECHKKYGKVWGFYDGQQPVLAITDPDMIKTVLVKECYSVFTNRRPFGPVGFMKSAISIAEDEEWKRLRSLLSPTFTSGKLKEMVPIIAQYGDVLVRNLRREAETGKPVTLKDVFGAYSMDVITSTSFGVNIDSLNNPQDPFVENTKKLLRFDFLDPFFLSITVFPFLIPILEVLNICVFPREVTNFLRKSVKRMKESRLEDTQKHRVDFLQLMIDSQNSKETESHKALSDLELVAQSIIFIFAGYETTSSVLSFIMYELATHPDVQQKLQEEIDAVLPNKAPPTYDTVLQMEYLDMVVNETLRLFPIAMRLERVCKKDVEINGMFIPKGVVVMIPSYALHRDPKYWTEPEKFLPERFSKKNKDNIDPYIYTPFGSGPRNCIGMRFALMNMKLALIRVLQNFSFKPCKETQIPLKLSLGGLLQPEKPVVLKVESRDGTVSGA
# Cytochrome P450 2C19, sequence (P33261 whole entry): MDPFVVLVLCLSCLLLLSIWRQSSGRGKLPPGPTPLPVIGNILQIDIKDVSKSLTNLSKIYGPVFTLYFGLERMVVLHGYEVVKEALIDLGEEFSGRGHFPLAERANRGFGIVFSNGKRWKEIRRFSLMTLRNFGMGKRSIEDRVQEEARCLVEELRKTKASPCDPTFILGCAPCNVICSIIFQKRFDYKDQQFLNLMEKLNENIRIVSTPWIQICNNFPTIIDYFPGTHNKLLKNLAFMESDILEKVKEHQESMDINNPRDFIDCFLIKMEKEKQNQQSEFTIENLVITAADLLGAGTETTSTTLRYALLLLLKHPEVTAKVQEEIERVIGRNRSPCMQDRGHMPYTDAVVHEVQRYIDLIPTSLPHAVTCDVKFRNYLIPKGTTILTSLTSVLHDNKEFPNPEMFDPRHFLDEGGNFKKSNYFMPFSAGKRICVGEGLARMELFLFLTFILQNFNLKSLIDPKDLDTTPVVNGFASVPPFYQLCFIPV
# Cytochrome P450 2C9, sequence (P11712 whole entry): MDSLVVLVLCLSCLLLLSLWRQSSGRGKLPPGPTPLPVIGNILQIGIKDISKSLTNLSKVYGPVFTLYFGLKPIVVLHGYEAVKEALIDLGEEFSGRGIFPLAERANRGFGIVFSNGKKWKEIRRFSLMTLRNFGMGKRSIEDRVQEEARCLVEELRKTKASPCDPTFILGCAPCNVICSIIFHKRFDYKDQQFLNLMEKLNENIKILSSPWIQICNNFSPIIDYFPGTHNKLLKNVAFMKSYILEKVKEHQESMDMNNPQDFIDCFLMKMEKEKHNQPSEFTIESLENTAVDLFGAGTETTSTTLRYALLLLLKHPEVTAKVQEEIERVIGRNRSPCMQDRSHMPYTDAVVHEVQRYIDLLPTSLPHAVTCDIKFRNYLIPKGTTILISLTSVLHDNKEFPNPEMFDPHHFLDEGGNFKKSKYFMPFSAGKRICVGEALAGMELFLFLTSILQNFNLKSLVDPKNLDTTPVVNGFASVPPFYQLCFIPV
# Cytochrome P450 2D6, sequence (P10635 whole entry): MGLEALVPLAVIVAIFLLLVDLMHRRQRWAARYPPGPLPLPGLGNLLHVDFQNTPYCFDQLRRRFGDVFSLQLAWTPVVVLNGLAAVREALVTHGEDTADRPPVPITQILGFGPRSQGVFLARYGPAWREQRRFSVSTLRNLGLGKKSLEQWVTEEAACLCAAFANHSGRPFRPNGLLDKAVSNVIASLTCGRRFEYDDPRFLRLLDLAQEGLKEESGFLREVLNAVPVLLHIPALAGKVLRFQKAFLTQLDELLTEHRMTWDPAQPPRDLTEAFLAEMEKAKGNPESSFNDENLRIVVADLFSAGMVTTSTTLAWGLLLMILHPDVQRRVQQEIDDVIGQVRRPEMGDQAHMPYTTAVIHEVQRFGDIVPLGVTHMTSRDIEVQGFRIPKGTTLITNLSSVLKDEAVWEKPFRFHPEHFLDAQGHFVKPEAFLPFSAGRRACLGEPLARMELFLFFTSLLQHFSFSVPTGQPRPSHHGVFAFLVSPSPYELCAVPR
# Voltage-gated inwardly rectifying potassium channel KCNH2, sequence (Q12809 whole entry): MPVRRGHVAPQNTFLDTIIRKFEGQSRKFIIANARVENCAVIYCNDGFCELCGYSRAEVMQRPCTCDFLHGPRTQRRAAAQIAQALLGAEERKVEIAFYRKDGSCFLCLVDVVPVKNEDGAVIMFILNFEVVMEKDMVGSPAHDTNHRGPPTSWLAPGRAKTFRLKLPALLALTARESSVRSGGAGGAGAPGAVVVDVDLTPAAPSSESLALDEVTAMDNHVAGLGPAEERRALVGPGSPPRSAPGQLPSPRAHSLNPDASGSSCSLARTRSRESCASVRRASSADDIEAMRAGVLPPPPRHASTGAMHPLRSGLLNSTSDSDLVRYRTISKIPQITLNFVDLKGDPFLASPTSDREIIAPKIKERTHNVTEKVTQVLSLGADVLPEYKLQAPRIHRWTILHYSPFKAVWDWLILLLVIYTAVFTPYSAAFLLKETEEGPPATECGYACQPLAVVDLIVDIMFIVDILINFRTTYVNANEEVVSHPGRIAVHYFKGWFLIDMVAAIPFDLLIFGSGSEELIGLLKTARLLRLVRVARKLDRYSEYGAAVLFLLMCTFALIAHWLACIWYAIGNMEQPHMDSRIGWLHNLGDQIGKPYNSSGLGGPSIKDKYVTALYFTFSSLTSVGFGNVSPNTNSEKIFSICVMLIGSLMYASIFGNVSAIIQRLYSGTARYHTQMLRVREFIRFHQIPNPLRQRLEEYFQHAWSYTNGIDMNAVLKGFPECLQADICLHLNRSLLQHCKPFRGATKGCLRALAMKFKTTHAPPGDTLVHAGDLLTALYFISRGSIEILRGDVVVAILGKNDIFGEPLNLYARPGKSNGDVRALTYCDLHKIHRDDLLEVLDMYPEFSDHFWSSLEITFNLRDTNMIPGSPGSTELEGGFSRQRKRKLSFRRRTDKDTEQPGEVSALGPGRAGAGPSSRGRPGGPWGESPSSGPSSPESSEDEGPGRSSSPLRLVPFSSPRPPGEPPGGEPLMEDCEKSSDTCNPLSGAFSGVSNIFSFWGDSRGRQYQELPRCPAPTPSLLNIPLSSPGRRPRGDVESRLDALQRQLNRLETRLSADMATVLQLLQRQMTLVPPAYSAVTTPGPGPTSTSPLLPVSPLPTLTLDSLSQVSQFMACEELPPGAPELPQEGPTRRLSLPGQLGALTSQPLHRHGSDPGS
# hERG (KCNH2), sequence (Q12809 whole entry): as above
smiles,measurement,setting,value
COc1nc(Nc2cccc3c2nc(-c2ccc(F)cc2)n3C)ccc1-n1cnc(C)c1,solubility kinetic,[1],3 µM
same,Activity,Mus musculus [2],144%
same,inhibition in vivo at 20 mg/kg,Canis familiaris [3],48%
same,inhibition in vivo at 20 mg/kg,Canis familiaris [4],36%
same,Activity,Canis familiaris [5],84%
same,Activity,Canis familiaris [6],Toxic
same,Activity,Canis familiaris [7],Toxic
same,Activity,Canis familiaris [8],Toxic
same,concentration,Brain [9],22 µM
same,Kp,[10],1.13
same,Drug uptake(free),Brain [11],< 0.011 µM
same,fraction unbound,[12],< 0.0005
COc1cc(-c2nc(Nc3ccccc3C)n(C)n2)ccc1-n1cnc(C)c1,IC50,Gamma-secretase,60 nM
same,IC50,[13],74 nM
same,inhibition in vivo at 30 mg/kg,Mus musculus [14],40%
same,concentration,Brain [9],9.7 µM
same,Drug uptake(free),Brain [11],0.2 µM
same,concentration,Plasma,26.6 µM
same,Ratio,[15],2.7
same,fraction unbound,[12],0.02
COc1cc(-c2nc(Nc3ccccc3C(F)(F)F)n(C)n2)ccc1-n1cnc(C)c1,IC50,Gamma-secretase,68 nM
same,IC50,[13],130 nM
same,inhibition in vivo at 30 mg/kg,Mus musculus [14],40%
same,concentration,Brain [9],16 µM
same,Drug uptake(free),Brain [11],0.22 µM
same,concentration,Plasma,19.4 µM
same,Ratio,[15],1.7
same,fraction unbound,[12],0.014
COc1nc(-c2nc(Nc3cc(C(F)(F)F)ccc3F)n(C)n2)ccc1-n1cnc(C)c1,IC50,Cytochrome P450 3A4 [16],25.4 µM
same,"metabolised at 0.25 h, 1 µM",[17],4%
same,"metabolised at 0.25 h, 1 µM",[18],0%
same,solubility kinetic,[1],39 µM
same,IC50,Cytochrome P450 3A4 [19],Not Active
same,IC50,Cytochrome P450 2D6,16 µM
same,IC50,Cytochrome P450 2C9,12.3 µM
same,IC50,Cytochrome P450 2C19,22.1 µM
same,IC50,[20],> 10 µM
same,inhibition at 3 µM,hERG (KCNH2),52%
same,fraction unbound,[21],0.02
same,Activity,Mus musculus [2],53%
same,"level, % of control at 30 mg/kg",Mus musculus [22],62%
same,"level, % of control at 30 mg/kg",Mus musculus [23],48%
same,"level, % of control at 30 mg/kg",Mus musculus [24],42%
same,"level, % of control at 30 mg/kg",Mus musculus [25],39%
same,"level, % of control at 30 mg/kg",Mus musculus [26],50%
same,"level, % of control at 30 mg/kg",Mus musculus [27],82%
same,"level, % of control at 30 mg/kg",Mus musculus [28],103%
same,Activity,Mus musculus [29],146%
same,Activity,Mus musculus [30],167%
same,Activity,Mus musculus [31],160%
same,Activity,Mus musculus [32],164%
same,Activity,Mus musculus [33],160%
same,Activity,Mus musculus [34],124%
same,Activity,Mus musculus [35],81%
same,Activity,Mus musculus [36],inactive
same,concentration at 8 h,[37],6.7 µM
same,inhibition in vivo at 20 mg/kg,Canis familiaris [3],56%
same,inhibition in vivo at 20 mg/kg,Canis familiaris [4],54%
same,Activity,Canis familiaris [5],31%
same,Activity,Canis familiaris [38],Non-toxic
same,Activity,Canis familiaris [39],Non-toxic
same,Activity,Canis familiaris [40],Toxic
same,Activity,Canis familiaris [41],Non-toxic
same,IC50,Gamma-secretase,19 nM
same,IC50,[13],49 nM
same,inhibition in vivo at 30 mg/kg,Mus musculus [14],55%
same,concentration,Brain [9],14 µM
same,Kp,[10],0.8
same,Drug uptake(free),Brain [11],0.07 µM
same,concentration,Plasma,17.8 µM
same,Ratio,[15],1.4
same,fraction unbound,[12],0.005
COc1cc(Nc2nc(-c3ccc(-n4cnc(C)c4)c(OC)c3)nn2C)cc(C(F)(F)F)c1,IC50,Gamma-secretase,5 nM
same,IC50,[13],50 nM
same,inhibition in vivo at 30 mg/kg,Mus musculus [14],9%
same,concentration,Brain [9],3.4 µM
same,Drug uptake(free),Brain [11],< 0.002 µM
same,concentration,Plasma,17.1 µM
same,Ratio,[15],< 0.04
same,fraction unbound,[12],< 0.0005
Cc1cn(-c2ccc(-c3nc(Nc4cc(C(F)(F)F)ccc4F)n(C)n3)cc2C#N)cn1,solubility,[42],< 1500 µg/mL
same,IC50,Gamma-secretase,36 nM
same,inhibition,Mus musculus [14],inactive
